Laboratory results as given in ChEMBL document CHEMBL1126276, “Synthesis and antimalarial properties of 1-imino derivatives of 7-chloro-3-substituted-3,4-dihydro-1,9(2H,10H)-acridinediones and related structures” (J Med Chem, 1992).

How the values were obtained:
[1] = tested on: Plasmodium berghei; test: Antimalarial activity was measured against mice (Mus musculus) infected with Plasmodium berghei by subcutaneous administration of 640 mg/kg dose; format: organism-based; parameters: dose 640 mg/kg, route subcutaneous; details: in vivo, sc
Summary of the method: (§1)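 […] in mice infected with a normal drug-sensitive P. berghei strain. Compound dissolved or suspended in sesame or peanut oil, given as a single subcutaneous dose 72 h postinfection.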

[2] = tested on: Plasmodium berghei; test: Antimalarial activity in Plasmodium berghei infected mice (Mus musculus) after subcutaneous 160 mg/kg dose; format: functional
Summary of the method: (§2)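 Normal drug-sensitive P. berghei strain in mice. Compound dissolved or suspended in sesame or peanut oil, given parenterally as a single subcutaneous dose 72 h postinfection.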

[3] = tested on: Plasmodium berghei; test: (§3) Antimalarial activity in Plasmodium berghei infected mice (Mus musculus) after 20 mg/kg subcutaneous dose; format: functional; summary of the method: as §2
[4] = tested on: Plasmodium berghei; test: Antimalarial activity in Plasmodium berghei infected mice (Mus musculus) after subcutaneous 320 mg/kg dose; format: functional; summary of the method: as §2
[5] = tested on: Plasmodium berghei; test: (§4) Antimalarial activity in Plasmodium berghei infected mice (Mus musculus) after 40 mg/kg subcutaneous dose; format: functional; summary of the method: as §2
[6] = tested on: Plasmodium berghei; test: Antimalarial activity in Plasmodium berghei infected mice (Mus musculus) after subcutaneous 640 mg/kg dose; format: functional; summary of the method: as §2
[7] = tested on: Plasmodium berghei; test: (§5) Antimalarial activity in Plasmodium berghei infected mice (Mus musculus) after 80 mg/kg subcutaneous dose; format: functional; summary of the method: as §2
[8] = tested on: Plasmodium berghei; test: as §3; format: functional; summary of the method: as §1; remark: listed apart in the source
[9] = tested on: Plasmodium berghei; test: as §5; format: functional; summary of the method: as §1; remark: listed apart in the source
[10] = tested on: Plasmodium berghei; test: as §4; format: functional; summary of the method: as §1; remark: listed apart in the source
[11] = tested on: Plasmodium berghei; test: Antimalarial activity was measured against mice (Mus musculus) infected with Plasmodium berghei by subcutaneous administration of 320 mg/kg dose; format: organism-based; parameters: dose 320 mg/kg, route subcutaneous; details: in vivo, sc; summary of the method: as §1
[12] = tested on: Plasmodium berghei; test: Antimalarial activity in Plasmodium berghei infected mice (Mus musculus) after 320 mg/kg subcutaneous dose; format: functional; summary of the method: as §1
[13] = tested on: Plasmodium berghei; test: Antimalarial activity Plasmodium berghei infected mice (Mus musculus) after 640 mg/kg subcutaneous dose; format: functional; summary of the method: as §1
[14] = tested on: Plasmodium berghei; test: Antimalarial activity in Plasmodium berghei infected mice (Mus musculus) after 160 mg/kg subcutaneous dose; format: functional; summary of the method: as §1
[15] = tested on: Plasmodium berghei; test: Antimalarial activity was measured against mice (Mus musculus) infected with Plasmodium berghei by subcutaneous administration of 160 mg/kg dose; format: organism-based; parameters: dose 160 mg/kg, route subcutaneous; details: in vivo, sc; summary of the method: as §1

| SMILES | No. of toxic deaths [1] | No. of cured mice [2] | No. of cured mice [3] | No. of cured mice [4] | No. of cured mice [5] | No. of cured mice [6] | No. of cured mice [7] | Delta mean survival time [8] | Delta mean survival time [9] | Delta mean survival time [10] | No. of toxic deaths [11] | Delta mean survival time [12] | Delta mean survival time [13] | Delta mean survival time [14] | No. of toxic deaths [15] | No. of cured mice ([2]; 160 mg/kg) | No. of cured mice ([3]; 20 mg/kg) | Delta mean survival time ([8]; 20 mg/kg) | Delta mean survival time ([12]; 320 mg/kg) | Delta mean survival time ([13]; 640 mg/kg) |
| --- | --- | --- | --- | --- | --- | --- | --- | --- | --- | --- | --- | --- | --- | --- | --- | --- | --- | --- | --- | --- |
| CCN(CC)CC(C)(C)C/N=C1\CC(c2ccc(C(F)(F)F)cc2)Cc2c1c(=O)c1cc(Cl)ccc1n2O (stereo not drawn) | 2 | 5 | 3 | 5 | 3 | 3 | 4 | 13 | 12.5 | 11.2 |  |  |  |  |  |  |  |  |  |  |
| O=c1c2c(n(O)c3ccc(Cl)cc13)CC(c1ccc(C(F)(F)F)cc1)C/C2=N\CCCN1CCCC1 (stereo not drawn) | 4 | 5 | 1 | 3 | 2 | 1 | 5 | 11 |  | 10.8 | 1 |  |  |  |  |  |  |  |  |  |
| CC1/C(=N\CCCN(C)C)c2c(n(O)c3ccc(Cl)cc3c2=O)CC1c1ccc(Cl)cc1Cl (stereo not drawn) |  | 5 | 1 | 4 | 5 | 1 | 4 | 11.1 | 16.8 |  |  | 2.8 | 1.8 |  |  |  |  |  |  |  |
| O=C1CC(c2ccc(Cl)cc2Cl)Cc2nc3ccc(Cl)cc3c(O)c21 (stereo not drawn) |  | 4 | 2 | 5 | 3 | 5 | 4 | 10.3 | 15.8 | 18.1 |  |  |  | 17.8 |  |  |  |  |  |  |
| CN(C)CCC/N=C1\CC(c2ccc(C(F)(F)F)cc2)Cc2nc3ccc(Cl)cc3c(O)c21 (stereo not drawn) | 3 | 3 | 3 | 2 | 5 | 2 | 5 | 10.4 |  |  | 2 |  |  |  | 1 |  |  |  |  |  |
| O=C1CC(c2ccc(C(F)(F)F)cc2)Cc2nc3ccc(Cl)cc3c(O)c21 (stereo not drawn) |  | 5 | 1 | 5 | 2 | 5 | 4 | 8.9 | 9.4 | 9.9 |  |  |  |  |  |  |  |  |  |  |
| CCN(CC)CCCC/N=C1\CC(c2ccc(C(F)(F)F)cc2)Cc2c1c(=O)c1cc(Cl)ccc1n2O (stereo not drawn) | 4 | 5 | 2 | 4 | 4 |  | 5 | 14 |  | 10.5 |  |  |  |  |  |  |  |  |  |  |
| CCc1ccc2nc3c(c(O)c2c1)/C(=N/CCCN(C)C)CC(c1ccc(C(F)(F)F)cc1)C3 (stereo not drawn) | 4 |  |  |  |  |  |  |  |  | 0.6 |  |  | 1.4 | 1.9 | 1 |  |  |  |  |  |
| CN(C)CCC/N=C1\CC(c2ccc(C(F)(F)F)cc2)Cc2nc3ccc([N+](=O)[O-])cc3c(O)c21 (stereo not drawn) | 4 | 4 |  | 3 |  | 1 | 1 | 2.2 | 8.9 | 5.4 | 2 |  |  | 11.6 |  |  |  |  |  |  |
| CC1/C(=N\CCCN(C)C)c2c(n(O)c3ccc(Cl)cc3c2=O)CC1c1ccc(C(F)(F)F)cc1 (stereo not drawn) | 5 |  |  |  | 2 |  | 5 | 8.1 |  | 10.2 | 5 |  |  |  | 5 |  |  |  |  |  |
| CCN(CC)CC/N=C1\CC(c2ccc(Cl)c(Cl)c2)Cc2nc3ccc(Cl)cc3c(O)c21 (stereo not drawn) |  | 5 | 2 | 3 | 4 | 5 | 4 | 9.3 | 8 | 8 |  | 20 |  |  |  |  |  |  |  |  |
| CC1/C(=N\CCCN(C)C)c2c(nc3ccc(Cl)cc3c2O)CC1c1ccc(C(F)(F)F)cc1 (stereo in doubt; cis) | 1 |  |  |  | 5 |  | 5 |  |  |  |  |  |  | 3 |  | 4 | 4 | 10.7 | 3.1 | 2.3 |
| CN(C)CCC/N=C1\CC(c2ccc(C(F)(F)F)cc2)Cc2nc3ccc(F)cc3c(O)c21 (stereo not drawn) | 5 | 1 |  |  | 4 |  |  |  |  | 14.9 |  |  |  |  | 4 |  |  |  |  |  |
